# Source: publication PMC7007330 (Molecular microbiology, 2019)
# Entries after “also recorded” stand apart in the source; their conditions may differ. Like-named read-outs stand apart in the source and are kept apart here.
# Assays:
# WT RsbU45–313 = WT RsbU45–313 (Chlamydia trachomatis, UniProt A0A0H3MDU0); assay type: binding; conditions: for SPR dose-dependent binding curves: Figure S3; for binding in initial SPR screening: ligands at 100 μM and 1 mM
# RsbU45–313 [1] = target: T1, RsbU45–313 (Chlamydia trachomatis, UniProt A0A0H3MDU0); assay: Differential scanning fluorimetry; assay type: binding
# RsbU45–313 [2] = target: T1, RsbU45–313; assay: biochemical; assay type: binding
# [3] = system: wild-type Chlamydia trachomatis L2; assay: Growth curves with chemical inhibitors; assay type: cell-based; conditions: L929 cells; HQNO 1 μM, BKA 0.25 μM added at infection; 0-72 hpi
# [4] = system: wild-type C. trachomatis L2; assay: Progeny assay; assay type: cell-based, Chlamydia trachomatis; conditions: L929 cells; BKA 0.25 μM, HQNO 1 μM; 36 hpi then passaged
# How it was run: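 L929 cells were infected with C. trachomatis L2 wild-type or RsbU* strains, with BKA (0.25 μM) and HQNO (1 μM) added at infection where indicated. At 36 hpi, wells were either fixed and stained with MicroTrack reagent, or water-lysed and passaged onto fresh host monolayers, then fixed and stained 36 h later. IFUs were counted, and fold change was taken as post-passage IFUs relative to first-36 h IFUs.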
# [5] = system: wild-type C. trachomatis L2; assay: Immunofluorescence microscopy of infected L929 cells, wild-type; assay type: cell-based, Chlamydia trachomatis
# How it was run: (§1)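 L929 monolayers were grown to confluency on slides and infected with wild-type C. trachomatis L2 or RsbU* mutant. HQNO or BKA was added immediately after infection where indicated. At 24 and 72 hpi, cells were fixed in 100% methanol (10 min, RT), washed with HBSS then PBS, and stained with MicroTrack reagent (1:40 in PBS, 1 h 50 min, RT). Nuclei were stained with DAPI (10 min, RT, dark) and samples mounted in antifade. Imaging was by spinning-disk confocal at 150X, 7 Z-stacks, maximum projection.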
# RsbU* mutant = assay: Immunofluorescence microscopy of infected L929 cells, RsbU* mutant; assay type: cell-based, Chlamydia trachomatis; conditions: 24 and 72 hours
# How it was run: as §1
# ATP translocases = conditions: cited from earlier work
# RsbU45–313 R134A = target: T2, RsbU45–313 R134A (Chlamydia trachomatis, UniProt A0A0H3MDU0, R134A); assay: Surface plasmon resonance, R134A variant; assay type: binding; conditions: read-out: KD (estimated, steady state affinity), SPR, PBS
# T2 sequence (A0A0H3MDU0 45-313 R134A): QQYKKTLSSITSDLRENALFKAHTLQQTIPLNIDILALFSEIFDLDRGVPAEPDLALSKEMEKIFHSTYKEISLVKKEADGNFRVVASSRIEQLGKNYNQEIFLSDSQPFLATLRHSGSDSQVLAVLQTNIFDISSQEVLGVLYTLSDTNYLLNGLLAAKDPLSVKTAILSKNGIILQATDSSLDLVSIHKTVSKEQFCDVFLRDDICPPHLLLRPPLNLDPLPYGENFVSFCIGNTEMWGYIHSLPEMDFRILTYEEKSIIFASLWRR
# RsbU45–313 Q137A = target: T3, RsbU45–313 Q137A (Chlamydia trachomatis, UniProt A0A0H3MDU0, Q137A); assay: Surface plasmon resonance, Q137A variant; assay type: binding; conditions: read-out: KD (estimated, steady state affinity), SPR, PBS
# T3 sequence (A0A0H3MDU0 45-313 Q137A): T2 sequence (A0A0H3MDU0 45-313 R134A)
# RsbU45–313 K140A = target: T4, RsbU45–313 K140A (Chlamydia trachomatis, UniProt A0A0H3MDU0, K140A); assay: Surface plasmon resonance, K140A variant; assay type: binding; conditions: read-out: KD (estimated, steady state affinity), SPR, PBS
# T4 sequence (A0A0H3MDU0 45-313 K140A): T2 sequence (A0A0H3MDU0 45-313 R134A)
# RsbU45–313 K140A/R134A = target: T5, RsbU45–313 K140A/R134A (Chlamydia trachomatis, UniProt A0A0H3MDU0, K140A/R134A); assay: Surface plasmon resonance, K140A/R134A variant; assay type: binding; conditions: read-out: KD (estimated, steady state affinity), SPR, PBS
# T5 sequence (A0A0H3MDU0 45-313 R134A/K140A): T2 sequence (A0A0H3MDU0 45-313 R134A)
# [6] = system: RsbU* mutant strain of C. trachomatis L2; assay: Growth curves with chemical inhibitors; assay type: cell-based, Chlamydia trachomatis; conditions: L929 cells; HQNO 1 μM added at infection
# [7] = system: sodium-dependent NADH dehydrogenase; conditions: low concentrations (1 μM); cited from earlier work
# [8] = 5 mM and 10 mM ligand, 10 μM RsbU45–313
smiles,measurement,setting,value
O=C(O)CC(O)C(=O)O (stereo not shown) [malate],SPR dose-dependent binding curves,WT RsbU45–313,show dose-dependent binding
same,binding in initial SPR screening,WT RsbU45–313,binding was only observed
same,DSF temperature shift,RsbU45–313 [1]; [8],Significant stabilizing temperature shifts
same,Kd,RsbU45–313 [2],22 µM
"CO[C@H](C/C=C\C=C\CC/C=C/C[C@H](C)/C=C/C(=C\C(=O)O)CC(=O)O)/C(C)=C\C=C(/C)C(=O)O [BKA, bongkrekic acid]",growth of wild-type Chlamydia (secY vs rpp30 genome copies),[3],decrease in the growth of wild-type Chlamydia
same,progeny production (IFUs),[4],decrease in IFUs produced
same,morphology by confocal microscopy,[5]; 24 and 72 hours,No obvious morphological abnormalities
same,levels of RsbU* Chlamydia or their dispersion within the host cell,RsbU* mutant,appeared to have no effect
same,inhibition of ATP translocases,ATP translocases,inhibit ATP translocases
O=C(O)CCC(=O)C(=O)O [alpha-ketoglutarate],SPR dose-dependent binding curves,WT RsbU45–313,show dose-dependent binding
same,binding in initial SPR screening,WT RsbU45–313,binding was only observed
same,Kd,"WT RsbU45–313; read-out: KD (estimated, steady state affinity), SPR, WT RsbU45–313, PBS",419 µM
same,Kd,RsbU45–313 R134A,526 µM
same,Kd,RsbU45–313 Q137A,548 µM
same,Kd,RsbU45–313 K140A,597 µM
same,Kd,RsbU45–313 K140A/R134A,558 µM
same,DSF temperature shift,RsbU45–313 [1]; [8],Significant stabilizing temperature shifts
same,Kd,"RsbU45–313 [2]; read-out: KD (ITC), single trial, 30 μM protein, PBS, data not shown",25.8 µM
O=C(O)CC(=O)C(=O)O [oxaloacetate],SPR dose-dependent binding curves,WT RsbU45–313,show dose-dependent binding
same,binding in initial SPR screening,WT RsbU45–313,binding was only observed
same,DSF temperature shift,"RsbU45–313 [1]; highest ligand concentration tested, only in one of two biological replicates",significant positive temperature shift
same,Kd,RsbU45–313 [2],55.5 µM
O=C(O)CC(=O)O [malonate],SPR dose-dependent binding curves,WT RsbU45–313,do not appear to be binding
O=C(O)CCC(=O)O [succinate],SPR dose-dependent binding curves,WT RsbU45–313,do not appear to be binding
"CCCCCCCc1cc(O)c2ccccc2[n+]1[O-] [HQNO, 2-heptyl-4-hydrosyquinoline N-oxide]",growth of wild-type Chlamydia (secY vs rpp30 genome copies),[3],not statistically different from the RsbU* mutant growth at any time point; also recorded: marked reduction in growth
same,growth of RsbU* mutant (secY vs rpp30 genome copies),[6],does not have an additive effect on the growth defect
same,progeny production (IFUs),[4],decrease in the number of IFUs produced compared to the initial infection
same,inclusion morphology by confocal microscopy,[5]; 24 hours post-infection,formed smaller inclusions and appear to contain fewer EBs
same,inclusion morphology by confocal microscopy,[5]; 72 hours post-infection,inclusions that were grossly under-full
same,levels of RsbU* Chlamydia or their dispersion within the host cell,RsbU* mutant,appeared to have no effect
same,inhibition of sodium-dependent NADH dehydrogenase,[7],selectively inhibit
